Measurements published in ChEMBL document CHEMBL4038313, “Expanding the Antiviral Spectrum of 3-Fluoro-2-(phosphonomethoxy)propyl Acyclic Nucleoside Phosphonates: Diamyl Aspartate Amidate Prodrugs” (J Med Chem, 2017).
pEC50, pIC50: −log10 of the molar value.

How the values were obtained:
[1] = Cytotoxic activity against HEL cells assessed as alteration of cell morphology after 3 days by microscopic method; type: cell-based; settings: human
Procedure, shortened: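 HEL cells with compound; MCC is the lowest concentration giving microscopically detectable alteration of cell morphology.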

[2] = Selectivity index, ratio of CC50 for HEL cells to EC50 for thymidine kinase deficient Varicella-Zoster virus 07-1; type: toxicity; settings: human, read-out: Ratio CC50/EC50
Procedure, shortened: (§1)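 HEL fibroblast monolayers inoculated with 100 CCID50 HCMV (AD-169, Davis) or 20 PFU VZV (TK+ Oka, TK− 07-1). Adsorbed 1–2 h, inoculum removed, then incubated with compound dilutions. HCMV cytopathicity or VZV plaques scored once untreated infected controls reached completion. EC50 is 50% reduction. SI is CC50/EC50, and the potency ratio is the ratio of EC50s.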

[3] = Stability of the compound in pH 1 buffer at 2 mg after 5 hrs by 31P NMR spectroscopy; type: physicochemical; settings: pH 1, 5 h
Procedure, shortened: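 2.0 mg compound in 0.2 mL acetone-d6 plus 0.3 mL pH 1 buffer (equal parts 0.2 M HCl and 0.2 M KCl). In situ 31P NMR (202 MHz) at 37 °C, spectra every 30 min over 14 h.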

Hepatitis B virus = experiment: Antiviral activity against HBV ayw1 infected in human HepG2(2.2.15) cells assessed as reduction in viral replication by measuring extracellular viral DNA copy number after 6 days by real-time qPCR method; type: functional, cell-based; settings: ayw1, HepG2 2.2.15, 144 h
Procedure, shortened: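 HepG2.2.15 cells (two copies of HBV ayw1 genome), 1.5 × 10^4/well in DMEM with 2% FBS and 380 μg/mL G418. After 16–24 h, compound added in triplicate, medium with compound renewed at day 3. Supernatant collected at day 6, Pronase-treated, and extracellular HBV DNA measured by TaqMan qPCR (precore/core) against an HBV DNA standard curve. EC50/EC90 derived; CC50 by MTS uptake.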

[4] = system: Human immunodeficiency virus 1; experiment: Potency index, ratio of (S)-9-[3-Fluoro-2-(phosphonomethoxy)propyl]adenine EC50 to compound EC50 for CXCR4-tropic HIV-1 NL4-3 infected in human TZM-bl cells; type: functional
[5] = Stability of the compound in phosphate buffer of pH 8 at 1 mg after 14 hrs by 31P NMR spectroscopy; type: physicochemical; settings: read-out: Stability
Procedure, shortened: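 1 mg compound in 0.2 mL acetone-d6 plus 0.3 mL pH 8 buffer (0.1 M Na2HPO4 adjusted with 0.1 M HCl). In situ 31P NMR (202 MHz) at 37 °C, spectra every 30 min over 14 h.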

[6] = system: Human immunodeficiency virus 1; experiment: Antiviral activity against CXCR4-tropic HIV-1 NL4-3 infected in human MT4 cells assessed as inhibition of virus-induced cytopathic effect after 6 days by XTT dye based assay; type: functional, cell-based; settings: Human immunodeficiency virus 1, NL4-3, MT4, 144 h
Procedure, shortened: (§2)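 MT-4 cells, 1 × 10^4 per well, given compound dilutions and wild-type NL4-3 or K65R NL4-3. Virus titred to give 85–95% cell killing at day 6. Incubated 6 days at 37 °C, 5% CO2. Viability read by XTT at 450/650 nm. EC50 from CPE reduction and toxicity from uninfected drug wells, by four-parameter fit. Fold change is K65R EC50 over wild-type EC50.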

[7] = Cytotoxicity against human PHA-stimulated PBMC assessed as cell viability by tetrazolium dye assay; type: cell-based
Human alphaherpesvirus 3 [8] = experiment: Antiviral activity against thymidine kinase expressing Varicella-Zoster virus Oka strain assessed as inhibition of plaque formation; type: functional; settings: Human alphaherpesvirus 3, strain Oka vaccine; procedure, shortened: as §1
[9] = system: Human immunodeficiency virus 1; experiment: Antiviral activity against CXCR4-tropic HIV-1 NL4-3 infected in human TZM-bl cells assessed as inhibition of virus-induced cytopathic effect preincubated with cells for 30 mins followed by viral infection measured after 48 hrs in presence of p-24 HIV-1 Ag by luciferase reporter gene assay; type: functional, cell-based; settings: Human immunodeficiency virus 1, NL4-3, TZM-bl
Procedure, shortened: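 TZM-bl cells, 1 × 10^4 per well in DMEM with 10% FBS and 10 mM […], incubated 30 min at 37 °C with compound. Then HIV-1 NL4.3 (X4) or BaL (R5) added at 100 pg p24 Ag per well. After 48 h, cells lysed with luciferase substrate. Tat-induced luminescence read after 10 min dark incubation as a measure of replication.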

[10] = Cytotoxic activity against HEL cells assessed as reduction in cell proliferation after 3 days by coulter counting method; type: cell-based; settings: human
Procedure, shortened: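 HEL cells seeded at 5 × 10^3/well, grown 24 h, then given compound for 3 days at 37 °C. Cell number counted by Coulter counter. CC50 is 50% reduction of proliferation relative to untreated controls, read from graphic plots.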

[11] = Selectivity index, ratio of CC50 for HEL cells to EC50 for thymidine kinase expressing Varicella-Zoster virus Oka; type: toxicity; settings: human, read-out: Ratio CC50/EC50; procedure, shortened: as §1
[12] = system: Human immunodeficiency virus 1; experiment: Selectivity ratio of EC50 for tenofovir-resistant CXCR4-tropic HIV-1 NL4-3 harboring reverse transcriptase K65R mutant infected in human MT4 cells to EC50 for CXCR4-tropic HIV-1 NL4-3 infected in human MT4 cells; type: functional; procedure, shortened: as §2
[13] = system: Human immunodeficiency virus 1; experiment: (§3) Antiviral activity against CXCR4-tropic HIV-1 NL4-3 infected in human PHA-stimulated PBMC assessed as inhibition of viral replication by measuring reduction in p24 antigen production preincubated with cells for 30 mins followed by viral infection measured on day 10 post infection in presence of IL-2 by ELISA; type: functional; settings: Human immunodeficiency virus 1, NL4-3
Procedure, shortened: (§4)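 PBMCs stimulated with 2 μg/mL PHA for 3 days at 37 °C, then 5 × 10^5 cells/ml preincubated 30 min at 37 °C with serial compound dilutions plus 2 ng/mL IL-2. Infected with 1500 pg/well HIV-1 BaL or 500 pg/well other isolates. IL-2 re-added on days 3 and 6. Supernatant p24 Ag measured by ELISA at day 10. EC50 is 50% inhibition of replication.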

[14] = system: Human immunodeficiency virus 1; experiment: as §3, with “CCR5 tropic HIV1 BaL” for “CXCR4-tropic HIV-1 NL4-3”; type: functional; settings: Human immunodeficiency virus 1, BaL; procedure, shortened: as §4
Human alphaherpesvirus 3 [15] = experiment: Potency index, ratio of (S)-9-[3-Fluoro-2-(phosphonomethoxy)propyl]adenine EC50 to compound EC50 for thymidine kinase expressing Varicella-Zoster virus Oka; type: functional, strain Oka vaccine; procedure, shortened: as §1
[16] = Selectivity index, ratio of CC50 for HepG2.2.15 cells to EC50 for HBV ayw1 infected in human HepG2(2.2.15) cells assessed as reduction in viral replication by measuring intracellular viral DNA copy
Procedure, shortened: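 Run as the HepG2.2.15 6-day assay (triplicate compound, medium with compound renewed at day 3). At the end, total intracellular DNA was isolated from the cells and HBV DNA copy number measured by TaqMan qPCR. EC50/EC90 derived; SI is CC50/EC50.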

[17] = system: Human immunodeficiency virus 1; experiment: Potency index, ratio of (S)-9-[3-Fluoro-2-(phosphonomethoxy)propyl]adenine EC50 to compound EC50 for CCR5 tropic HIV1 BaL infected in human TZM-bl cells; type: functional
Human betaherpesvirus 5 = experiment: Antiviral activity against Human cytomegalovirus AD169 infected in HEL cells assessed as inhibition of virus-induced cytopathic effect; type: functional, cell-based; settings: Human betaherpesvirus 5, AD169, HEL; procedure, shortened: as §1

For CCCCCOC(=O)C[C@H](NP(=O)(CO[C@H](CF)Cn1cnc2c(N)ncnc21)Oc1ccccc1)C(=O)OCCCCC (stereo not given in full), the MCC at 72 h [1] was 31.4 µM, the selectivity ratio [2] was 34 and the Stability [3] was “Stable”. For the same compound, the pEC50 (Hepatitis B virus) was 8.00, the EC90 (Hepatitis B virus) was 1970 nM and the “Ratio EC50” value [4] was 600. The remaining at 14 h [5] was 58%, the pEC50 [6] was 7.52 and the CC50 [7] was 2480 nM. It also gave a pEC50 (Human alphaherpesvirus 3 [8]) of 7.30, a pEC50 [9] of 8.00 and a CC50 at 72 h [10] of 1960 nM. The selectivity ratio [11] was 39, the “Ratio EC50” value [12] was 5.7 and the pIC50 [13] was 8.52. The pIC50 [14] was 7.66, the “Ratio EC50” value (Human alphaherpesvirus 3 [15]) was 2000 and the “Ratio CC50/EC50” value [16] was 1017. For the same compound, the “Ratio EC50” value [17] was 1500 and the pEC50 (Human betaherpesvirus 5) was 5.40.
